Experimental data reported in ChEMBL document CHEMBL4130438, “6,7-Seco-ent-Kauranoids Derived from Oridonin as Potential Anticancer Agents” (J Nat Prod, 2017).
Active and inactive are the calls of the source. No cut-off for these calls is given here.

Key:
H22 [1] = test: Antitumor activity against […] cells xenografted in ICR mouse assessed as decrease in tumor weight at 10 to 20 mg/kg, iv qd administered for 14 consecutive days measured every 2 days; assay type: functional, organism-based
In short: (§1)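 Male ICR mice, five weeks old, implanted s.c. in the right flank with 1 × 10^6 H22 cells. After 7 days, randomised into groups of eight. Given i.v. once daily for 14 days, 10 or 20 mg/kg in 10% DMF/2% poloxamer/88% saline; negative controls received 0.9% saline i.v., positive control 20 mg/kg oridonin. Body weight and tumour volume (L × W²/2) recorded every 2 days. Tumours excised and weighed at sacrifice; inhibition (%) = (1 − treated/control mean tumour weight) × 100.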

MCF7 [2] = test: Induction of apoptosis in human MCF7 cells assessed as increase in caspase 3 expression level after 48 hrs by Western blot analysis; assay type: functional, cell-based
MCF7 [3] = test: Cell cycle arrest in human MCF7 cells assessed as accumulation at S phase at 1 uM after 48 hrs by propidium iodide staining based flow cytometry (reference value: 17.01%); assay type: functional
MGC-803 = test: Antiproliferative activity against human MGC803 cells after 72 hrs by MTT assay; assay type: functional, cell-based; settings: MGC-803, 72 h
In short: (§2)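 Cells pre-incubated 24 h at 37 °C, 5% CO2 in 96-well plates, then exposed to a range of compound concentrations (DMSO ≤0.25%) for 72 h. Viable cells read by MTT colour at 570 nm. Performed in quadruplicate, repeated three times. IC50 reported as means ± SD, n = 3.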

MCF7 [4] = test: Induction of apoptosis in human MCF7 cells assessed as early apoptotic cells at 1 uM after 24 hrs by Annexin-V FITC/propidium iodide staining based flow cytometry (reference value: 1.60%); assay type: functional
MCF7 [5] = test: Cell cycle arrest in human MCF7 cells assessed as accumulation at G1 phase at 2 uM after 48 hrs by propidium iodide staining based flow cytometry (reference value: 70.27%); assay type: functional
MCF7 [6] = test: Induction of apoptosis in human MCF7 cells assessed as late apoptotic cells at 0.50 uM after 24 hrs by Annexin-V FITC/propidium iodide staining based flow cytometry (reference value: 0.290%); assay type: functional
MCF7 [7] = test: Induction of apoptosis in human MCF7 cells assessed as late apoptotic cells at 0.25 uM after 24 hrs by Annexin-V FITC/propidium iodide staining based flow cytometry (reference value: 0.290%); assay type: functional
H22 [8] = test: Antitumor activity against […] cells xenografted in ICR mouse assessed as inhibition of tumor volume at 20 mg/kg, iv qd administered for 14 consecutive days measured every 2 days relative to control; assay type: functional; settings: 14 days; in short: as §1
MCF7 [9] = test: Induction of apoptosis in human MCF7 cells assessed as decrease in mitochondrial membrane potential measured after 36 hrs by JC-1 staining based fluorescence microscopy; assay type: functional, cell-based
In short: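 MCF-7 cells treated 36 h across a range of concentrations, then loaded with 10 μg/mL JC-1 for 30 min at 37 °C and washed in PBS. Monomer fluorescence read at ex 490/em 535 nm and aggregate fluorescence at ex 525/em 600 nm, by plate reader or fluorescence microscopy. Run in triplicate.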

MCF7 [10] = test: Cell cycle arrest in human MCF7 cells assessed as accumulation at S phase at 0.25 uM after 48 hrs by propidium iodide staining based flow cytometry (reference value: 17.01%); assay type: functional
KB 3-1 = test: Antiproliferative activity against human KB-3-1 cells after 48 hrs by MTT assay; assay type: functional, cell-based
MCF7 [11] = test: Antiproliferative activity against human MCF7 cells after 72 hrs by MTT assay; assay type: functional, cell-based; settings: MCF7, 72 h; in short: as §2
MCF7 [12] = test: Cell cycle arrest in human MCF7 cells assessed as accumulation at G2/M phase at 0.25 uM after 48 hrs by propidium iodide staining based flow cytometry (reference value: 12.72%); assay type: functional
MCF7 [13] = test: Cell cycle arrest in human MCF7 cells assessed as accumulation at G1 phase at 0.25 uM after 48 hrs by propidium iodide staining based flow cytometry (reference value: 70.27%); assay type: functional
MCF7 [14] = test: Cytotoxicity against human MCF7 cells assessed as decrease in cell viability after 24 hrs by LDH release assay; assay type: functional, cell-based
In short: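 MCF-7 and Bel-7402 cells seeded at ~5 × 10^3 per well for 24 h, then exposed to compounds. LDH released into the medium measured with CytoTox-ONE reagent (10 min, ambient temperature) followed by stop solution. Fluorescence read at ex 560/em 590 nm.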

MCF7 [15] = test: Induction of apoptosis in human MCF7 cells assessed as early apoptotic cells at 0.25 uM after 24 hrs by Annexin-V FITC/propidium iodide staining based flow cytometry (reference value: 1.60%); assay type: functional
MCF7 [16] = test: Induction of apoptosis in human MCF7 cells assessed as necrotic cells at 0.50 uM after 24 hrs by Annexin-V FITC/propidium iodide staining based flow cytometry (reference value: 0.610%); assay type: functional
Bel-7402 = test: Antiproliferative activity against human Bel7402 cells after 72 hrs by MTT assay; assay type: functional, cell-based; settings: Bel-7402, 72 h; in short: as §2

IC50 (MGC-803): 2200 nM
IC50 (MCF7 [11]): 680 nM
IC50 (Bel-7402): 1800 nM
Structure (SMILES): C=C1C(=O)[C@@]23C(=O)OC[C@]4(C=CCC(C)(C)[C@H]4C=O)[C@@H]2CC[C@@H]1[C@H]3OC(=O)c1ccc(F)cc1
Activity (H22 [1]): Active
Activity (MCF7 [2]): Dose-dependent effect
Activity (MCF7 [3]): 15.43%
Activity (MCF7 [4]): 10.2%
Activity (MCF7 [5]): 57.49%
Activity (MCF7 [6]): 7.68%
Activity (MCF7 [7]): 5.51%
inhibition in vivo at 20 mg/kg (H22 [8]): 52.5%
Activity (MCF7 [9]): Dose-dependent effect
Activity (MCF7 [10]): 18.3%
Activity (KB 3-1): Active
Activity (MCF7 [12]): 14.06%
Activity (MCF7 [13]): 67.64%
Activity (MCF7 [14]): inactive
Activity (MCF7 [15]): 6.67%
Activity (MCF7 [16]): 0.901%
